Test results from the EternaBench riboswitch data.

System: MS2 coat protein
Assay: apparent Kd, MS2 coat protein; higher = weaker binding; RNA-MaP array
Method in brief: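 Designed RNAs were transcribed on an Illumina sequencing chip from sequenced DNA templates. They were incubated at room temperature with fluorescently labeled MS2 coat protein at 1.5 nM to 3 μM, for 0.8–1.5 h at the lowest to 10–20 min at the highest concentrations, in Tris-HCl pH 7.5 buffer with KCl, MgCl2, BSA, DTT, tRNA and Tween20, with or without input ligand. Apparent Kd is the median of per-cluster binding-curve fits. Designs measured on fewer than 10 clusters were excluded.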

[1] = designed as: ON switch for flavin mononucleotide, no ligand
[2] = ligand present: flavin mononucleotide, designed as: ON switch for flavin mononucleotide
[3] = designed as: OFF switch for flavin mononucleotide, no ligand
[4] = ligand present: flavin mononucleotide, designed as: OFF switch for flavin mononucleotide
[5] = designed as: ON switch for theophylline, no ligand
[6] = ligand present: theophylline, designed as: ON switch for theophylline
[7] = designed as: OFF switch for theophylline, no ligand
[8] = ligand present: theophylline, designed as: OFF switch for theophylline

Row | Sequence | apparent Kd [3] | apparent Kd [4] | also measured
1 | GAGGCAACGAUGGAGGAUAUACUAGGUAAUACAUGAGGAUCACCCAUGUGAGAAAGAGAGUACAUGUAGAAGGCCAGAUAUGCGGU |  |  | apparent Kd [1]: 30.5 nM; apparent Kd [2]: 11.8 nM
2 | GAUAAAGUAGGAUAUACAUGAGGAUCACCCAUGUAGAGAGGAGAGCGUGCGAGAACCAGUAGAAGGACUAAACA | 13.9 nM | 12.4 nM | 
3 | GAUACAUGAGGAUCACCCAUGUGGGAAAUUCAUCUCAUUAAGAAGGAUAUGCAUCUAAAACUGGAGCAGAAGGUCUGUAUCCCG | 87 nM | 55.9 nM | 
4 | GAUACUACAUAGAAGGUACCGAUGAGCAAUUAACAAUGUGCGGCAACAUGAGGAUCACCCAUGUGUAAGGAUAUAUGCAGAACA | 20.9 nM | 15.5 nM | 
5 | GAUCCCACGAAGAAGGUCAGAUUUAGAUUACUUGAAGGAUAUUCACAUGAGGAUCACCCAUGUCCCGGCGCGGACUAGCCGAAU | 107 nM | 235 nM | 
6 | GAUGGUGUCAAGGAUAUUCCUAGCGGCUCGUUCGAAGAAGGUGAUACAUGAGGAUCACCCAUGUCCCUCCAUUU | 18.2 nM | 16.9 nM | 
7 | GAUUUUAGUGAAGGAUAUACAAACAACAUGAGGAUCACCCAUGUCUGGAAUGAUCGCAGGGCCCGGUAGAAGGUCAUCAGAAAG | 31.1 nM | 24 nM | 
8 | GCUCUAAGGGAGAAGGUCAUGUCGCAUCUUAGCGUUCACAUGAGGAUCACCCAUGUUAACUGUGUGAAGGAUAUCCUAGGCUGU |  |  | apparent Kd [1]: 358 nM; apparent Kd [2]: 125 nM
9 | GCUGAACAUGAGGAUCACCCAUGUCCGGAUACCAGCGGACCUCAUCGCCCUUGGCAGCCGAACCAACAGCUUGUGGUGUUCACUC |  |  | apparent Kd [5]: 35.4 nM; apparent Kd [6]: 49.9 nM
10 | GGAUACAGGAUAGGAUAUUCUGGGCCUUACAUGAGGAUCACCCAUGUGGAUUUUAUAUAUAGCCGGAAGAAGGAUCAACAGGUG | 11.8 nM | 9.21 nM | 
11 | GGCCUCACAUGAGGAUCACCCAUGUUACUACUUGUUCGAUUGGAGGAUAUCUCUAGAAUUUACUGAGAGAAGGCCAAUAUGGGA | 236 nM | 191 nM | 
12 | GGGUUAAAGCAGAAGGGUUACGGACAAAAUUAAACAGGAUAUGCCGUAAUACAUGAGGAUCACCCAUGUCAUACGUCAUCAGGG |  |  | apparent Kd [1]: 18.9 nM; apparent Kd [2]: 16 nM
13 | GUAAGACAAGGCAAGGAUAUGCCCUAAUGGACAUGAGGAUCACCCAUGUGGUUGCAUAAUCAAAAGCAGAAGGUGCUACAACACGG |  |  | apparent Kd [1]: 48.3 nM; apparent Kd [2]: 38.8 nM
14 | GUACUGCAGUUAGGAUAUACCGGAGGAUUAUACACCUACUAACAUGAGGAUCACCCAUGUCUCUCGUAGAAGGAACAUAUUAGC |  |  | apparent Kd [1]: 20.9 nM; apparent Kd [2]: 16.5 nM
15 | GUAUUGUAAGGAUAUAGUAGGCCAGUACGAAGGCUUGAGCACUAGAAGGUACAUGAGGAUCACCCAUGUGGUGG | 401 nM | 146 nM | 
16 | GUCCUUAUAACAUGAGGAUCACCCAUGUAAUUCAAUCUGCGAGAGGAUAUGUCUGAGCAUCCCACACAGAAGGCUCCGGAACAG | 22.8 nM | 20.1 nM | 
17 | GUCUAAGGCCAAGGAUAUUGCGUACUUGCGGAUGAUAGUAGAAAACAUGAGGAUCACCCAUGUCACAAGAAGGUGGUCCUGGGA | 323 nM | 176 nM | 
18 | GUGACACAUGAGGAUCACCCAUGUCAGGAUAUAGGUCAGCAAAGUAACCAUGACGAGACUAGAAGGGACGCGUG | 30.5 nM | 22.5 nM | 
19 | GUGAGACAUGAGGAUCACCCAUGUUAGGAUAUUAAACUGGUUUAGUCUGUGACCGACGUAAGAAGGAACUUGAU | 13.1 nM | 11.7 nM | 
20 | GUGCCAAAAGAGGAUAUAUUGACGAUGAUUCGCAUAGAAGGCUUUACAUGAGGAUCACCCAUGUGGGAGUGAUC | 614 nM | 184 nM | 
21 | GUGGCACUCCUAGGAUAUUCACCUUGCGUAGAAAGACAUGAGGAUCACCCAUGUGUCUCUUAUUUGAAGAAGGAGGAACCUCGG |  |  | apparent Kd [1]: 12.7 nM; apparent Kd [2]: 13 nM
22 | GUGGCUUCGGUGAGGAUAUGUCCGAUAAAACUGAGACAGAAGGCACAUGAGGAUCACCCAUGUAGCGUUGAUUC | 17.5 nM | 44.5 nM | 
23 | GUGUCUUGGGAGGAUAUCCACUUCACGUCAUAUGGAGAAGGCCCGACAUGAGGAUCACCCAUGUGGUAACUGGC | 25.7 nM | 28.7 nM | 
24 | GUGUUAUAUCCGUAACAUGAGGAUCACCCAUGUGUGAGAUCGAAGGAUAUCUGUCUGAGCUCAAAAGAGAAGGUCGAUACAAUG | 57.6 nM | 44.9 nM | 
25 | GUUCGCUGAGGAUAUACAUGAGGAUCACCCAUGUUCAAGUCUCGUGACUGUUCCCAGCGUAGAAGGCAGCGGUG | 7.62 nM | 8.85 nM | 
26 | GUUGCACAUGAGGAUCACCCAUGUUUGGAUACCAGUCUCUGUAAUGACCCUUGGCAGCCACCAUAGACGCUUGAGUAGAGCCUGA |  |  | apparent Kd [5]: 15 nM; apparent Kd [6]: 16 nM
27 | UAAAGGUUCCAGAAGGCCACGACUCGAUCCUGUGGAGGAUAUGGGACAUGAGGAUCACCCAUGUCUGGUGGAUUACAUCCCACA |  |  | apparent Kd [1]: 20.4 nM; apparent Kd [2]: 32.2 nM

Row | Sequence | apparent Kd [3] | apparent Kd [4] | also measured
28 | UAAAUUGAAGGAUAUACAUGAGGAUCACCCAUGUAAGAAAUACAUGAAAAUAACAACAGUAGAAGGUCAAAACU | 15.9 nM | 12.7 nM | 
29 | UAAGUGCUCACAUGAGGAUCACCCAUGUAUUUACUUAUGAGGAGAAGGAUCAAGGAGCAGCGGUGAUAGGAUAUCCUAAUAGAA |  |  | apparent Kd [1]: 33 nM; apparent Kd [2]: 23.6 nM
30 | UAAUUCACUAUUCACGGUCCGAUGUUCGAUACCAGAUCAUUUCGAAUCCCUUGGCAGCGAUUAACAUGAGGAUCACCCAUGUAAC |  |  | apparent Kd [7]: 32.2 nM; apparent Kd [8]: 83.9 nM
31 | UACAUACAUGAGGAUCACCCAUGUUGCGAUACCAGCGAAAGAGACCGCCCUUGGCAGCGCUCAUUUAGUUCCAUUCUUGAUCGAA |  |  | apparent Kd [5]: 14.3 nM; apparent Kd [6]: 25.1 nM
32 | UACAUGAGGAUCACCCAUGUCAAUUGUAGAUCGCUCAACGGCAGAAGGCGCAACCCGAUCGGGAGCGAGGAUAUGCCUCGUUAA | 26.5 nM | 27.1 nM | 
33 | UAGACAAAACAGAAGGAAUGAAGUAGAACAACAAUAGGAUAUGUAUAAAAGUAUACAUGAGGAUCACCCAUGUUACCAACAUGA |  |  | apparent Kd [1]: 11.3 nM; apparent Kd [2]: 9.34 nM
34 | UAGACUCAGUAGAAGGAUGAUAUUACGAUAUAACGUGACAUGAGGAUCACCCAUGUCUUCUGGUCAUAGGAUAUACGCGAAAUG |  |  | apparent Kd [1]: 45.6 nM; apparent Kd [2]: 21.3 nM
35 | UAGAGCGGCAACAUGAGGAUCACCCAUGUGGGCGAUGAGGCUCAGGAUAUACACCACCGCUGGACGUAGAAGGGAGACUCGCCG | 41.1 nM | 20.1 nM | 
36 | UAUAGUUAAAAGGAUAUCGAAAACAAGCGUAAACGAGAAGGUUUAACAUGAGGAUCACCCAUGUAAGGAGAUGG | 58.4 nM | 139 nM | 
37 | UAUCUAACGAAGGAUACCAGUACAUGAGAGUACAUGAGGAUCACCCAUGUUAGAUACGGGUACCCUUGGCAGCCUCACCUACACC |  |  | apparent Kd [5]: 56.8 nM; apparent Kd [6]: 63.3 nM
38 | UAUGGACAUGAGGAUCACCCAUGUGGUAGAUGCUUAGGAUAUUAGACAGGAUACAUGUACUAAGAAGGAAGAUGGU |  |  | apparent Kd [1]: 266 nM; apparent Kd [2]: 102 nM
39 | UCAAGUGAACCAUGGAAACAUUCAAUAGAUACCAGCAUUAAAACCUGCCCUUGGCAGCUAUGAACAUGAGGAUCACCCAUGUGAA |  |  | apparent Kd [7]: 18.5 nM; apparent Kd [8]: 71.4 nM
40 | UCAGCACAUGAGGAUCACCCAUGUCGUGAUACCAGCCUGUGCGAAGGCCCUUGGCAGCACAGUCCCGAUUUGCUUAUAUGCACUU |  |  | apparent Kd [5]: 35.7 nM; apparent Kd [6]: 36.9 nM
41 | UCAGGACAUGAGGAUCACCCAUGUUGUCAAACCAAAGGAUAUAGGCUGAUCGAAAGAGAACUAGAAGGUUGCGAUU |  |  | apparent Kd [1]: 20.1 nM; apparent Kd [2]: 15.6 nM
42 | UCAUUUUCAGAAGGAUAUUUACCAGGCCAAGGUAAAGAAGGUCUAUGGGUCACUUCCUUGAUACAUGAGGAUCACCCAUGUGAA | 292 nM | 429 nM | 
43 | UCCAGCAACGAGAAGGUACACAUGAGGAUCACCCAUGUCCGUUGACCGUCUCCAUGGGCGAUGGGUAAGGAUAUCGGGCAGAUG |  |  | apparent Kd [1]: 68.9 nM; apparent Kd [2]: 49.4 nM
44 | UCCGUUGUAGGAUAUACAUGAGGAUCACCCAUGUAAUGUGGGCAAUUAUAAACUUACUGUAGAAGGACAGAGUG | 493 nM | 555 nM | 
45 | UCCUCGCACGAGAAGGCAAGCCGAGAAACACCUUGAGGAUAUCGUCGACAGACCACCGGGACAUGAGGAUCACCCAUGUGGGCC | 75.2 nM | 49 nM | 
46 | UCCUCGUUAGGAUAUGCCCACAUACACAGUUGUGAACUCUGGCAGAAGGAACAUGAGGAUCACCCAUGUAUAUA | 89.3 nM | 230 nM | 
47 | UCGACAUGAGGAUCACCCAUGUGCCUCGGAUGUCGUUAGAGUGAGGAUAUGUCACACCAAAACGUACAGAAGGCACUUAUUAGA | 296 nM | 267 nM | 
48 | UCGCCAUUGACGGCCGCCACUCAAUGGUCUUCUCUGAACAUAAUUAACAUGAGGAUCACCCAUGUGAGGACCGGGUCGGUUAGAC |  |  | apparent Kd (designed as: OFF switch for tryptophan, no ligand): 19.5 nM; apparent Kd (ligand present: tryptophan, designed as: OFF switch for tryptophan): 32.3 nM
49 | UCGCCGCUGGAGACAUGAGGAUCACCCAUGUGGUCUUUCGUAAGAAGGUGCCUAUAGAACUUUUGCAAGGAUAUUACGCCGGAG | 217 nM | 113 nM | 
50 | UCGCUAUUGUCGGCCGCCACUACUGCAGGGAAACAAAUAUAACCACAUGAGGAUCACCCAUGUCUUAGGACCGGGACACCCAUCU |  |  | apparent Kd (designed as: ON switch for tryptophan, no ligand): 98.3 nM; apparent Kd (ligand present: tryptophan, designed as: ON switch for tryptophan): 80.7 nM
51 | UCGGCUUCCCAAGGAUAUGAGGUGCUUAUCGACAUGAGGAUCACCCAUGUAAAACUAGCUGCCAUUCAGAAGGUGGACACGCGC |  |  | apparent Kd [1]: 17 nM; apparent Kd [2]: 7.78 nM
52 | UCUAUUAACUAAGGAUAUAGAACAGGCCGGAUUUUGUUGCGUCUGACAUGAGGAUCACCCAUGUUCUAGAAGGUAGACUGCUGC | 13.3 nM | 11.7 nM | 
53 | UCUCAGUGAGGAUAUCGAACAGACCUUUGUGUGCUAAUUUUCGAGAAGGCACAUGAGGAUCACCCAUGUGACUC | 54.6 nM | 49.7 nM | 
54 | UGACCACAUGAGGAUCACCCAUGUCAGGAUAUAGGUACACUGGUACAGCCUUUUCGGCCUAGAAGGGACUCUCU | 9.09 nM | 8.42 nM | 
